In publication PMC8386104 (RSC Chemical Biology, 2020):
Bridge positions count the residues as written; N and C are the ends. Ends that are not written are not given here. Peptide text beside a SMILES is read from it.

Key:
[1] = Stability of peptides in human serum; format: in vitro ADME; conditions: 25% (v/v) human serum, pH 7.5
In short: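 Peptide (50 μM final) was held 0, 1, 2, 4, 8 and 24 h in 25% (v/v) human serum in PBS (pH 7.5). Serum proteins were precipitated with ACN containing 2% TFA. The full-length peptide peak (MS-confirmed) was quantified by RP-HPLC at 215 nm as a percentage of 0 h recovery. A PBS-only incubation served as control. Single experiment, three technical replicates.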

MDM2 = MDM2 (Homo sapiens, UniProt Q00987); assay: Fluorescence polarization competition, F-pDI:MDM2; format: binding; conditions: for IC50, inhibition of F-pDI:MDM2 interaction: fluorescence polarization, 10 nM F-pDI, 8 nM MDM2, Tris buffer, three technical replicates
Sequence of MDM2 (Q00987 whole entry): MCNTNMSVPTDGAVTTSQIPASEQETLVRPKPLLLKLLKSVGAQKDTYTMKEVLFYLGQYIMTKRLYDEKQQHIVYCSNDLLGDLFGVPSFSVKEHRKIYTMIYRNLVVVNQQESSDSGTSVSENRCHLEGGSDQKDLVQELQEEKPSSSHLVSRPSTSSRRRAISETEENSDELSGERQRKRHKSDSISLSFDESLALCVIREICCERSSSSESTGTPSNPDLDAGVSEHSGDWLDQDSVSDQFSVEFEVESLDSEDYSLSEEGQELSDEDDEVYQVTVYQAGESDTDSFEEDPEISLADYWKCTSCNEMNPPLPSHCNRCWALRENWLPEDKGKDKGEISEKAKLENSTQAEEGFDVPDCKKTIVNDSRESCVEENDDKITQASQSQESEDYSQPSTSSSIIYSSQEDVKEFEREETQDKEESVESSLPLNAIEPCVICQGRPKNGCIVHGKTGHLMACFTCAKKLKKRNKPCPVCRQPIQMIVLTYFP

MDMX = biological target: T1, MDMX (Homo sapiens, UniProt O15151); assay: Fluorescence polarization competition, F-pDI:MDMX; format: binding; conditions: for IC50, inhibition of F-pDI:MDMX interaction: fluorescence polarization, 10 nM F-pDI, 45 nM MDMX, Tris buffer, three technical replicates
T1 sequence (O15151 1-490): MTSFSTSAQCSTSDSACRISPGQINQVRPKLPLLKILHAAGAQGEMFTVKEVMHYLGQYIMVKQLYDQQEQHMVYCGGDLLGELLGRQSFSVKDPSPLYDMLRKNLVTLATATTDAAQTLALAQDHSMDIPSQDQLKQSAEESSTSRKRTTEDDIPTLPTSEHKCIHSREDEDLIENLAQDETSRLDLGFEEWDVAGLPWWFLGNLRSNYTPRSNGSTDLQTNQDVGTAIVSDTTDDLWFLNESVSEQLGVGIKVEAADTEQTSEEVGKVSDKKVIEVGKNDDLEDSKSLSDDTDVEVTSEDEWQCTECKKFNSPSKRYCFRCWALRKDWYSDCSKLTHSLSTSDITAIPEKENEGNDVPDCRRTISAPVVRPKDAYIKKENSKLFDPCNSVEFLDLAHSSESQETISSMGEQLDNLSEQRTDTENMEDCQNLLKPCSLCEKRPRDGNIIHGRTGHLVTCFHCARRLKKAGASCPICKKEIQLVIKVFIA
In short: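 Competition fluorescence polarization with fluorescein-labeled pDI (p53 mimic) bound to MDMX, read at 489/515 nm. F-pDI:MDMX signal defined 0% inhibition and free F-pDI in Tris buffer 100%. Percent inhibition was taken from the change in polarization relative to F-pDI. IC50 came from Hill-fitted dose-response curves; three technical replicates.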

MM96L melanoma cells = assay: Cell toxicity, resazurin, MM96L; format: cell-based, human; conditions: p53 WT, 24 h, 0.25–32 μM peptide, mean ± SD, three independent experiments
In short: (§1)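 5000 cells/well were exposed to serially diluted peptide (0.25–32 μM) for 24 h at 37 °C, 5% CO2. Viability was read by resazurin-to-resorufin fluorescence (ex 560, em 585 nm), with 0.1% Triton X-100 set as 100% toxicity and PBS as 0%. CC50 came from a Hill-slope saturation fit. Mean ± SD of three independent experiments on different days.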

[2] = Cell toxicity, resazurin, HaCaT; format: cell-based; conditions: human, HaCaT keratinocyte cells
In short: (§2)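 Peptides serially diluted (0.25–32 μM) and incubated 24 h at 37 °C, 5% CO2 with 5000 cells/well. HEK293 was grown in DMEM and HaCaT in RPMI with 2 mM L-glutamine and 10 mM sodium pyruvate, both with 10% FBS and penicillin/streptomycin. Resazurin-to-resorufin fluorescence was read at 560/585 nm. Triton X-100 (0.1%) set 100% and PBS 0% toxicity. CC50 came from Hill-fitted curves; three independent experiments.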

MCF7 breast cancer cells = assay: Cell toxicity, resazurin, MCF7; format: cell-based, human; conditions: p53 WT, 24 h, 0.25–32 μM peptide, mean ± SD, three independent experiments
In short: as §1

[3] = system: HeLa cervical cancer cells; assay: Cell toxicity, resazurin, HeLa; format: cell-based, human; conditions: cervix, p53 WT (rep), 24 h, 0.25–32 μM peptide, mean ± SD, three independent experiments
In short: as §1

[4] = system: HCT116 colorectal cancer cells; assay: Cell toxicity, resazurin, HCT116; format: cell-based, human; conditions: p53 WT, 24 h, 0.25–32 μM peptide, mean ± SD, three independent experiments
In short: as §1

[5] = Cell toxicity, resazurin, HEK293; format: cell-based; conditions: human, HEK293 embryonic kidney cells
In short: as §2

[6] = Cell toxicity, resazurin, PBMCs; format: cell-based; conditions: human, peripheral blood mononuclear cells (PBMCs)
In short: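 Heparinized blood from healthy donors was diluted 1:1 with PBS, separated on Ficoll-Paque (1400 rpm, 30 min) and the interface layer washed three times in PBS. Cells (5000/well) received serially diluted peptide (0.25–32 μM) for 24 h at 37 °C, 5% CO2, then a resazurin read at 560/585 nm. Triton X-100 (0.1%) set 100%, PBS 0%. CC50 came from a Hill fit; single experiment, three donors.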

RBC hemolysis = format: cell-based; conditions: human, red blood cells (RBCs), 0.25% v/v
In short: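 Donor RBCs were pelleted (4000 rpm, 1 min) and washed three times in PBS. Peptides diluted in PBS (0.25–32 μM) were incubated with RBCs (0.25% v/v final) for 1 h at 37 °C. After pelleting, supernatant A415 gave released hemoglobin. Triton X-100 (0.1% final) set 100% and PBS 0% hemolysis. Single experiment, RBCs from three donors.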

[7] = system: panel of cancerous and noncancerous cell lines, PBMCs and RBCs; assay: Cytotoxic activity across the panel of cell lines; format: cell-based, human; conditions: 24 h, resazurin (RBC 1 h hemolysis)
In short: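 Cell lines and PBMCs (Ficoll-separated from PBS-diluted heparinized blood, PBS-washed) were read by 24 h resazurin fluorescence; PBMC data came from one experiment with three donors. RBCs were washed in PBS, then incubated at 0.25% v/v with peptide in PBS for 1 h at 37 °C. After pelleting, supernatant A415 gave hemoglobin release, with 0.1% Triton X-100 as 100% and PBS as 0%.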

MDA-MB-231 cells [8] = assay: Internalization of labeled peptides, flow cytometry, MDA-MB-231; format: cell-based, human; conditions: read-out: FC50 (peptide concentration to detect fluorescence in 50% of cells), MDA-MB-231, 1 h, serum free medium, 0.06–2 μM labeled peptide, 10 000 cells, at least two independent experiments
In short: (§3)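 Cells were grown in DMEM with 10% FBS and seeded at 10^5 per well overnight (37 °C, 5% CO2). Serial dilutions of Alexa Fluor 488-labeled peptide in serum-free medium were added for 1 h, then cells were harvested. Flow cytometry used ex 488 nm/em 530/30 nm at 330 V, and readings were repeated after Trypan Blue quench (0.02% w/v final). % fluorescent cells was taken above the no-peptide threshold, and FC50 was fitted by Hill equation.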

MCF7 cells = assay: Internalization of labeled peptides, flow cytometry, MCF7; format: cell-based, human; conditions: read-out: FC50 (peptide concentration to detect fluorescence in 50% of cells), MCF7, 1 h, serum free medium, 0.06–2 μM labeled peptide, 10 000 cells, at least two independent experiments
In short: as §3

MM96L cells = assay: Live-cell confocal microscopy, intracellular location, MM96L; format: cell-based, human; conditions: spinning disc confocal, serum-free media, 1 and 4 μM cPF4PD-A488, 6 μM PF4P_pDI-A488, 1 μM cPF4Pext_pDI-A488
In short: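 MM96L cells were grown in RPMI with 2 mM L-glutamine, 10 mM sodium pyruvate and 10% FBS, and plated at 16 000 per chamber-slide well overnight (37 °C, 5% CO2). Cells were washed into serum-free medium and stained with MitoTracker Red (100 nM final, 5 min). Medium was then replaced with Alexa Fluor 488-labeled peptide in serum-free medium. Cells were imaged live over time at 37 °C, 5% CO2.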

MDA-MB-231 cells [9] = assay: Live-cell confocal microscopy, intracellular location, MDA-MB-231; format: cell-based, human; conditions: spinning disc confocal, serum-free media, 4 μM (sub-lethal)
p53:MDM2 = conditions: read-out: inhibition of p53:MDM2; previously reported; cited from earlier work

LQAPLYKKIIKKLLESGGSGGAPLYKKIIKKLLES-NH2 [PF4PD]
remaining at 24 h, 50 μM [1]: 20%
IC50, inhibition of F-pDI:MDM2 interaction (MDM2): did not inhibit
IC50, inhibition of F-pDI:MDMX interaction (MDMX): did not inhibit
CC50, MM96L (MM96L melanoma cells): 1.6 ± 0.1 µM
CC50 at 24 h [2]: 4.3 ± 0.2 µM
CC50, MCF7 (MCF7 breast cancer cells): 17.6 ± 2.0 µM
CC50, HeLa [3]: 17.2 ± 2.2 µM
CC50, HCT116 [4]: 4.8 ± 0.8 µM
CC50 at 24 h [5]: 13.7 ± 2.2 µM
CC50 at 24 h [6]: 14 ± 0.9 µM
HC50 at 1 h (RBC hemolysis): > 64 µM

LQAPLTFEHYWALLTSGGSGGAPLYKKIIKKLLES-NH2 [PF4P_pDI]
remaining at 24 h, 50 μM [1]: 60%
inhibition at 0.001 µM (MDM2; read-out: inhibition of F-pDI binding to MDM2): > 50%
inhibition at 0.001 µM (MDMX; read-out: inhibition of F-pDI binding to MDMX): > 50%
CC50, MM96L (MM96L melanoma cells): 13.2 ± 0.7 µM
CC50 at 24 h [2]: 17.1 ± 1.6 µM
CC50, MCF7 (MCF7 breast cancer cells): >32 µM
CC50, HeLa [3]: >32 µM
CC50, HCT116 [4]: 25.5 ± 2.1 µM
CC50 at 24 h [5]: 27.5 ± 2.3 µM
CC50 at 24 h [6]: > 32 µM
HC50 at 1 h (RBC hemolysis): > 64 µM

APLYKKIIKKLLES-NH2 [PF4P]
CC50, MM96L (MM96L melanoma cells): >32 µM
CC50 at 24 h [2]: > 32 µM
CC50, MCF7 (MCF7 breast cancer cells): >32 µM
CC50, HeLa [3]: >32 µM
CC50 at 24 h [5]: > 32 µM
CC50 at 24 h [6]: > 32 µM
HC50 at 1 h (RBC hemolysis): > 64 µM
cytotoxic activity against the tested cells [7]: not active against any of the tested cells

CC[C@H](C)[C@@H]1NC(=O)[C@H](CCCCN)NC(=O)[C@H](CCCCN)NC(=O)[C@H](Cc2ccc(O)cc2)NC(=O)[C@H](CC(C)C)NC(=O)[C@@H]2CCCN2C(=O)CNC(=O)CNC(=O)[C@@H](N)CSSC[C@@H](C(=O)N[C@@H](CCC(=O)O)C(=O)N[C@@H](CO)C(N)=O)NC(=O)[C@H](CC(C)C)NC(=O)[C@H](CCCCN)NC(=O)[C@H](CCCCN)NC(=O)[C@H]([C@@H](C)CC)NC(=O)[C@H]([C@@H](C)CC)NC(=O)[C@H](CCCCN)NC(=O)[C@H](CCCCN)NC(=O)[C@H](Cc2ccc(O)cc2)NC(=O)[C@H](CC(C)C)NC(=O)[C@@H]2CCCN2C(=O)[C@H](C)NC(=O)CNC(=O)CNC(=O)[C@H](CO)NC(=O)CNC(=O)CNC(=O)[C@H](CO)NC(=O)[C@H](CCC(=O)O)NC(=O)[C@H](CC(C)C)NC(=O)[C@H](CC(C)C)NC(=O)[C@H](CCCCN)NC(=O)[C@H](CCCCN)NC(=O)[C@H]([C@@H](C)CC)NC1=O [cPF4PD] (H-CGGPLYKKIIKKLLESGGSGGAPLYKKIIKKLCES-NH2; disulfide 1-33)
remaining at 24 h, 50 μM [1]: ~75%
IC50, inhibition of F-pDI:MDM2 interaction (MDM2): did not inhibit
IC50, inhibition of F-pDI:MDMX interaction (MDMX): did not inhibit
CC50 at 24 h [2]: 9.1 ± 0.7 µM
CC50 at 24 h [5]: > 32 µM
CC50 at 24 h [6]: 9.1 ± 1.3 µM
HC50 at 1 h (RBC hemolysis): > 64 µM

CQAPLYKKIIKKLLESGGSGGAPLYKKIIKKLLCES* A488 (sidechain bridge or staple) [cPF4PD-A488]
EC50 (MDA-MB-231 cells [8]): 0.16 µM
EC50 (MCF7 cells): 0.65 µM
intracellular location, MM96L (MM96L cells): enter directly into the cell cytoplasm
intracellular location, MDA-MB-231 (MDA-MB-231 cells [9]): entry of the labeled peptide into the cytoplasm was observed within two hours

A488 GCGGPLYKKIIKKLLESIIKKGGXGGSGGLTFEHYWAQLTGGC* (disulfide) [cPF4Pext_pDI-A488]
intracellular location, MM96L (MM96L cells): enter directly into the cell cytoplasm

CGGPLYKKIIKKLLESIIKKGGSGGSGGLTFEHYWAQLTGGC-NH2 (disulfide 1-42) [cPF4Pext_pDI]
IC50 (MDMX): 0.08 µM
CC50, MM96L (MM96L melanoma cells): 2.5 ± 0.1 µM
CC50 at 24 h [2]: 7.2 ± 0.3 µM
CC50, MCF7 (MCF7 breast cancer cells): 18.6 ± 2.0 µM
CC50, HeLa [3]: ∼32 ± 5 μM
CC50, HCT116 [4]: 11.7 ± 0.9 µM
CC50 at 24 h [5]: 19.1 ± 0.5 µM
CC50 at 24 h [6]: 4.3 ± 0.4 µM
HC50 at 1 h (RBC hemolysis): > 64 µM

A488 LQAPLTFEHYWALLTSGGXGGAPLYKKIIKKLLES* [PF4P_pDI-A488]
intracellular location, MM96L (MM96L cells): enter directly into the cell cytoplasm
